Assay outcomes (PubChem BioAssay)
Shown are actives, neighbours in structure and some others; about 5.6% of the full set was active somewhere.
NR3A LBD binder: modulators (binders) of human NR3A ligand-binding domain. NR3A LBD differential scanning fluorimetry, Tm shift; 0% = protein alone, 100% = glycine-bound protein. Tm shift relative to glycine control, % at 25 µM. hit rate 2.5% among 340,000. AID 1259313;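 active means melting temperature shift of at least 10% of the positive control shift, at one fixed dose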
CHOP UPR activ: activators of apoptotic arm of unfolded protein response (CHOP). activation, % at 10 µM. hit rate 0.34% among 330,000. AID 449763. CHO-CHOP luciferase reporter, UPR activation, luminescence; percent of tunicamycin response over DMSO baseline;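 active means at 10 µM dose, activation of 40% or more, normalized to positive control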;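 further: 100% = tunicamycin at 10 µg/mL and 0% = DMSO alone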
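Evaluation: % reporter activation, DMSO baseline versus tunicamycin full activation; System: CHO-CHOP luciferase reporter cell line; Input: 500 cells/well; Incubation: 6 h compound treatment, 37 °C; Measured by: Steady-Glo luciferase luminescence; Dosing: one dose, 10 µM in 0.5% DMSO; Buffer or medium: F12 medium, 10% FBS; Benchmarks: positive tunicamycin 10 µg/mL, negative DMSO alone.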
MPTP block: inhibitors of mitochondrial permeability transition pore | inhibition, % at 10 µM | isolated mouse mitochondria, Ca2+ swelling absorbance, 30 min | hit rate 1.4% among 360,000;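 active means inhibition of 50% or more, scaled per plate between neutral and stimulator controls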;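 further: 0% = DMSO wells given calcium and 100% = 1 mM EGTA wells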
aDG glyco act: increases alpha dystroglycan glycosylation; Pro5-aDG cells, alpha-DG glycosylation AlphaScreen (IIH6); 0% Pro5, 100% B10-LARGE cell signal; activation, % at 10 µM; hit rate 0.22% among 360,000;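 active means activation of at least 8% versus controls, or a plate z-score of at least 8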;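 further: Pro5 are CHO cells carrying HIG-tagged alpha-DG that lacks glycosylation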
CHOP inhibitor: inhibitors of CHOP induction in ER stress response | CHO-K1 CHOP-promoter luciferase, tunicamycin-induced, 15-18 h | inhibition, % at 10 µM | hit rate 3.8% among 220,000 | AID 2732;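 active means compounds that reduced the stress-induced luciferase reporter signal by more than about 70% of percent inhibition, limit read from the data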;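 further: 0% = tunicamycin plus vehicle and 100% = wells without tunicamycin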
UPR XBP1 act: activators of adaptive arm of unfolded protein response (XBP1) | CHO-XBP1 luciferase reporter, IRE1-XBP1 UPR activation, luminescence; percent of tunicamycin response, DMSO as zero | activation, % at 20 µM | hit rate 0.33% among 330,000;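 active means versus positive control, 20 µM dose yields 30% or more activation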;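 further: 100% = tunicamycin at 10 µg/mL and 0% = DMSO only wells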
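Material: CHO cell line with stable XBP1 luciferase reporter; buffer or medium: F12 medium containing 10% fetal bovine serum; compound: single point, 20 µM final compound, 1% DMSO; incubation: 6 h treatment, 37 °C; measured by: glow luminescence from Steady-Glo reagent; evaluation: activation, % of tunicamycin; control set: tunicamycin high, DMSO low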
* hit, by the source's call; . = no result shown.

SMILES	NR3A LBD binder	CHOP UPR activ	MPTP block	aDG glyco act	CHOP inhibitor	UPR XBP1 act
Cc1cccc(-n2c(O)c(C=NCCCN3CCOCC3)c3ccccc3c2=O)c1	3	-3	0	0	11	1
Cc1ccc(S(=O)(=O)Nc2ccc3c4c(cccc24)CC3)c(C)c1	-6	2	-1	2	.	-2
CCOc1ccc(S(=O)(=O)N2CCC(C(=O)N3CCCCCC3)CC2)cc1Cl	13*	1	0	1	.	-8
O=C(CNc1ccccc1)N/N=C/c1ccc2c(c1)OCCO2	16*	3	-2	0	26	0
COc1ccc(NC(=O)CC23CC4CC(C2)CC(n2nnc(C)n2)(C4)C3)cc1	-2	0	2	0	9	-2
Cc1ccn2c(Nc3ccccc3)c(-c3ccccn3)nc2c1	-8	16	2	2	84*	9
CN(CC(=O)Nc1ccc(OC(F)(F)F)cc1)C(=O)Cc1c(Cl)cccc1Cl	5	1	0	0	.	0
COc1ccc(C(C(=O)NCCC(C)C)N(CCN2CCOCC2)C(=O)Cn2nnc3ccccc32)c(OC)c1 (stereo not given)	0	0	-1	0	-7	-2
O=C(CC(O)(CC(=O)OCc1ccccc1)C(=O)OCc1ccccc1)OCc1ccccc1	-3	.	0	0	.	.
COc1ccc(NC(=O)c2ccc3c(c2)OCO3)cc1Cl	26*	1	3	0	-14	0
COc1ccc(CCNC(=O)COC(=O)c2cccs2)cc1OC	12*	-2	1	0	.	-3
N=C(N)SCc1nc2ccccc2c(=O)n1-c1ccccc1Cl	3	-2	2	0	-6	7
O=C(COc1ccc(Cl)cc1)Nc1nnc(-c2ccc3c(c2)CCCC3)o1	-1	3	-3	0	87*	2
O=C(Nc1ccc2oc(=O)ccc2c1)c1ccc2ccccc2c1	34*	3	0	0	.	-2
c1ccc(-c2ccc3ncccc3n2)cc1	.	.	1	0	.	.
O=c1c(O)c(-c2ccccc2)oc2cc(O)cc(O)c12	11*	2	5	0	.	7
CC(Sc1nnc(CC(=O)Nc2ccccc2F)n1C)C(=O)Nc1nccs1 (stereo not given)	-1	2	-1	0	.	0
S=C(Nc1ccccc1Oc1ccccc1)NC1CCCC1	-1	-1	0	1	9	4
COC(=O)C1CCN(C(c2ccc(OC)c(OC)c2)c2sc3nc(C)nn3c2O)CC1 (stereo not given)	13*	-3	-2	0	-15	4
Cc1ccc([N+](=O)[O-])cc1-c1ccc(/C=N\n2nnnc2N)o1	10	0	2	1	90*	0
Cn1c(CNC(=O)CCNC(=O)c2cccc(Cl)c2)cc(=O)n(C)c1=O	12*	1	-1	0	.	-1
Clc1ccc2nc(COc3ccccc3)[nH]c2c1	-16	4	1	0	.	-2
C#CCOCCOCCOCCNc1nc(N2CCN(C(=O)CCCCCCCCCCNC(=O)[C@@H](CCSC)n3cc(CCO)nn3)CC2)nc(N2CCN(C(=O)CCCCCCCCCCNC(=O)[C@H]([C@@H](C)CC)n3cc(CCCCN=C(N)N)nn3)CC2)n1	7	2	-12	0	.	0
Cc1ccc2nc(NCc3ccccc3)c(C=O)c(=O)n2c1	14*	3	0	0	-4	4
O=C(O)/C=C/C(=O)Nc1cccc2cccnc12	-4	0	-1	0	1	-2
SMILES	NR3A LBD binder	CHOP UPR activ	MPTP block	aDG glyco act	CHOP inhibitor	UPR XBP1 act
CC(C)c1cc(C(=O)Nc2cccc(Cl)c2)no1	-4	1	-1	0	-6	5
CS(=O)(=O)N(Cc1ccc(Cl)cc1)c1ccc(C(=O)N/N=C/c2cc3ccccc3nc2Cl)cc1	10*	5	-1	0	13	2
CC(=O)c1ccc(NC(=O)c2ccc(COc3ccccc3[N+](=O)[O-])o2)cc1	13*	-1	-2	1	53	-2
CCc1ccc(OCc2nnc(NC(=O)c3cccs3)s2)cc1	2	0	2	0	72*	-2
O=C(c1ccc2oc(Cc3ccc(Cl)cc3)nc2c1)N1CCCCC1CCO (stereo not given)	10*	0	-1	1	.	-2
CCOC(=O)c1sc2nc(C(C)C)c3c(c2c1N)CC(C)(C)OC3	1	-4	5	0	70*	0
Cc1ccc(C(=O)O)cc1S(=O)(=O)Nc1ccccc1C(=O)NC1CC1	3	0	0	0	.	-1
Cc1ccc(NC(=O)CN2CCOCC2)cc1	-2	0	-2	0	.	6
Nn1c(SCC(=O)NC2CCCc3ccccc32)nnc1-c1ccc(Cl)cc1Cl (stereo not given)	.	.	.	.	24	.
COc1ccc(CNc2nc(-c3ccccc3)nc3ccccc23)cc1OC	5	0	2	0	.	1
COC(CNC(=O)C1CCN(S(=O)(=O)c2cccc3nsnc23)CC1)OC	3	1	1	0	.	-4
CC(=O)Nc1ccc(-c2csc(Nc3ccc(Cl)cn3)n2)cc1	26*	6	1	0	-9	10
Cc1ccc(N(C)S(=O)(=O)c2c(C)noc2/C=C/N(C)C)cc1	6	-1	0	0	.	-4
COc1ccc(C(=O)Oc2cccnc2)cc1OC	2	0	0	0	21	3
CCc1ccc(C(C)NC(=S)NC2CCCCC2)cc1 (stereo not given)	-4	1	4	1	.	-3
CCOc1cccc(CN2CCCC(CNC(=O)c3cccc(OC)c3OC)C2)c1 (stereo not given)	-2	-3	0	0	.	-1
O=[N+]([O-])c1cc(Cc2ccccc2)cc(C=Nc2ccc(N3CCOCC3)cc2)c1O	-20	.	15	0	17	.
COc1ccc(C(C)(NC(C)=O)c2nc(-c3cccc4cccnc34)cs2)cc1 (stereo not given)	.	.	-1	0	.	.
Cc1ccc(N(CC(=O)Nc2cccc(Cl)c2C)S(C)(=O)=O)cc1	-1	2	0	0	.	-1
CC(C)CN(C)c1nc(N)c(C(=O)N=C(N)N)nc1Cl	.	.	.	.	-11	.
CSc1nsc(/C=C/Nc2ccc(C)c(C)c2)c1C#N	3	3	25	0	87*	6
